This note sets out measurements from ChEMBL document CHEMBL5649170, “Sustained microglial depletion with CSF1R inhibitor impairs parenchymal plaque development in an Alzheimer's disease model” (Nat Commun, 2019).

Structures are written as SMILES.

The target of assay [1] is T1, Macrophage colony-stimulating factor 1 receptor (Mus musculus) (UniProt P09581).
T1 sequence (whole entry): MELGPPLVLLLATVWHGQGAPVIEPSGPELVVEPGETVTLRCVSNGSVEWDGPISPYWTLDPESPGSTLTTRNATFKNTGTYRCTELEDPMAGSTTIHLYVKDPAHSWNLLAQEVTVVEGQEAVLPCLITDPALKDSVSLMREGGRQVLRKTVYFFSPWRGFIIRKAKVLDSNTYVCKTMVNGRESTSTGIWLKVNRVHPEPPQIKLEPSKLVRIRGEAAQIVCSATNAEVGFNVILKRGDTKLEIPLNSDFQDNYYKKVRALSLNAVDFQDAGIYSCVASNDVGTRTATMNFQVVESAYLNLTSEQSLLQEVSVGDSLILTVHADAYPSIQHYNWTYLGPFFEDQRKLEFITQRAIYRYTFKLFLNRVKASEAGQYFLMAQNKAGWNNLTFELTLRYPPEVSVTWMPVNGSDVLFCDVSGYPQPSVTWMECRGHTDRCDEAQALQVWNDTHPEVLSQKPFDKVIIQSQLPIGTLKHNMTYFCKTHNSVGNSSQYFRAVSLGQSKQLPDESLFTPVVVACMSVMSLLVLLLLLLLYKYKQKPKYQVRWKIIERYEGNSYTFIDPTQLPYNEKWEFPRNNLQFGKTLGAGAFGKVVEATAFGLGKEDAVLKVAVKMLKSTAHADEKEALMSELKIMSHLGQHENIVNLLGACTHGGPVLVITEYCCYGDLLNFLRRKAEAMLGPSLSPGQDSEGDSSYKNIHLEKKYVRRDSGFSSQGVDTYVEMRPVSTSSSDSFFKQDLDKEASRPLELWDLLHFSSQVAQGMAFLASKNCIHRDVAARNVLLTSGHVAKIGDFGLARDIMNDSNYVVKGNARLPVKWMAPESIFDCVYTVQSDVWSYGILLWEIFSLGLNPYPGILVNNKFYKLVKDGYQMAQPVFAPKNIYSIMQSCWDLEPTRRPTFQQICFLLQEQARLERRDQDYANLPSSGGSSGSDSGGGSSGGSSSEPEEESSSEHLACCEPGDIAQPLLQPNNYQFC
Briefly: In vivo inhibition of CSF1R in wildtype mouse assessed as microglial numbers by measuring number of Iba positive cells per FOV in somatosensory cortex at 75 ppm administered as rodent chow starting from 1.5 months and measured after 5 months by immunolabeling based confocal microscopic analysis (reference value: 218 to 349). The format is functional. Particulars: route po, time 3.5 months.

Assay [2] can be described thus: Effect on Cst7 gene expression in wild type mouse cortex at 1200 ppm administered as rodent chow starting from 1.5 months and measured after 7 months by RNA-Seq analysis (reference value: 0.102 to 0.891 RPKM). The format is functional. The conditions noted are these: route po, time 5.5 months, 4015 h.
In assay [3] the test system is Mus musculus. Nature of the assay: Effect on APP processing pathway in 5XFAD mouse assessed as C99 protein signal intensity in cortex at 1200 ppm administered as rodent starting from 1.5 months and measured after 7 months (reference value: 49.412 to 179.884 %). The format is functional. Particulars: route po, time 5.5 months, 4015 h.
The nature of assay [4]: Effect on Cx3cr1 gene expression in 5XFAD mouse hippocampus at 1200 ppm administered as rodent chow starting from 1.5 months and measured after 7 months by RNA-Seq analysis (reference value: 17.752 to 23.676 RPKM). The format is functional. Particulars: route po, time 5.5 months, 4015 h.
The target in assay [5] is Testis-specific serine/threonine-protein kinase 2 (Homo sapiens, UniProt Q96PF2). Nature of the assay: Inhibition of STK22B (unknown origin).
Assay [6] deals with Mus musculus. Briefly: Antialzheimer activity in 5XFAD mouse assessed as average diameter of claudin-5 blood vessels in Thio-S negative retro spinal cortex at 1200 ppm administered as rodent chow starting from 1.5 months and measured after 4 months by immunolabeling analysis. The format is functional. The conditions noted are these: route po, time 2.5 months, 1825 h.
The target in assay [7] is T1, Macrophage colony-stimulating factor 1 receptor (Mus musculus). Nature of the assay: In vivo inhibition of CSF1R in wildtype mouse assessed as iron reactivity by measuring hemosiderin intensity of prussian blue staining in […] cortex at 1200 ppm administered as rodent chow starting from 1.5 months and measured after 4 months by confocal microscopic analysis (reference value: 0.362 to 5.194 a.u.). The format is functional. The conditions noted are these: route po, time 2.5 months. Summed up:
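Wild-type or 5xFAD mice fed PLX5622 (1200 ppm) in AIN-76A chow from 1.5 months of age, examined in 4- and 7-month-old cohorts. Brain sections stained with a Prussian blue kit per kit instructions to detect iron deposits (microbleeds).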

Assay [8] concerns the target Dual specificity tyrosine-phosphorylation-regulated kinase 1B (Homo sapiens, UniProt Q9Y463). Briefly: Inhibition of DYRK1B (unknown origin).
The target of the next assay is Insulin receptor (Homo sapiens, UniProt P06213). Briefly: Inhibition of INSR (unknown origin).
Insulin receptor, sequence (P06213 28-758 limits assumed): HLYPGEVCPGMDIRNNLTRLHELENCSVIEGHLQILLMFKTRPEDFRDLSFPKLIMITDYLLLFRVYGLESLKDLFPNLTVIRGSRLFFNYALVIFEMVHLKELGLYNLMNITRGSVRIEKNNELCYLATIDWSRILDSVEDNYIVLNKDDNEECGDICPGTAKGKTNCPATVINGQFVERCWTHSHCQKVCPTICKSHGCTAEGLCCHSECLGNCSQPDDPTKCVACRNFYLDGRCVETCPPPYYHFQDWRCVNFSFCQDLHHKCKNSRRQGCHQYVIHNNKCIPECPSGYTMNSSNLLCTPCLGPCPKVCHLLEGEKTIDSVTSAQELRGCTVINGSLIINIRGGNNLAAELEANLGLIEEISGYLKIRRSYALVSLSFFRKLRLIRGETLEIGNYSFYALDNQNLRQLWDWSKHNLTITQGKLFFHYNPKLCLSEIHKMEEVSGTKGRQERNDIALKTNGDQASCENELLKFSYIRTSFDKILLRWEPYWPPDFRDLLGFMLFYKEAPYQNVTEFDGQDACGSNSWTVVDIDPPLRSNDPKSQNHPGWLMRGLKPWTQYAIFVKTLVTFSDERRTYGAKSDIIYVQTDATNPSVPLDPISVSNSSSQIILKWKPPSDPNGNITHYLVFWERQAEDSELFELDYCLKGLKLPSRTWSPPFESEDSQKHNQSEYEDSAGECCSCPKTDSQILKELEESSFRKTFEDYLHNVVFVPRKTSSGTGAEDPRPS
Insulin receptor, sequence (P06213 763-1382 limits assumed): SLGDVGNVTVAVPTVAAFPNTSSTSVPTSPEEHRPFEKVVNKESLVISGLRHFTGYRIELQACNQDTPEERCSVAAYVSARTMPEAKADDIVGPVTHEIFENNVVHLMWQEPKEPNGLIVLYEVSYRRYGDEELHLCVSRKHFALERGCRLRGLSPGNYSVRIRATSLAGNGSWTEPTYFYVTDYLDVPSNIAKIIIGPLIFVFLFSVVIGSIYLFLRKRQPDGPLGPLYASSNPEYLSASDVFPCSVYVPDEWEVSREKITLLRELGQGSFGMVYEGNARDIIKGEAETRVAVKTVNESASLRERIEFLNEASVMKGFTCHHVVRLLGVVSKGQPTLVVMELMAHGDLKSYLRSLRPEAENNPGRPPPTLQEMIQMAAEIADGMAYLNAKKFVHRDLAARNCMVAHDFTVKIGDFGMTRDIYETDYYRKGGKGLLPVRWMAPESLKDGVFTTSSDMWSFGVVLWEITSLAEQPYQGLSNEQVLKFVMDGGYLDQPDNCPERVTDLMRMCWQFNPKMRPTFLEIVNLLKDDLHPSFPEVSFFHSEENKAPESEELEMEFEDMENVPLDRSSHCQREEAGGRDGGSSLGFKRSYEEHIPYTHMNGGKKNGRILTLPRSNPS
Assay [9] has as its target Tyrosine-protein kinase receptor TYRO3 (Homo sapiens, UniProt Q06418). Briefly: Inhibition of TYRO3 (unknown origin).
The target of assay [10] is RAC-alpha serine/threonine-protein kinase (Homo sapiens, UniProt P31749). Nature of the assay: Inhibition of AKT1 (unknown origin).
Assay [11] addresses Serine/threonine-protein kinase D3 (Homo sapiens, UniProt O94806). Nature of the assay: Inhibition of PRKCN (unknown origin).
The nature of assay [12]: Effect on C1qa gene expression in 5XFAD mouse cortex at 1200 ppm administered as rodent chow starting from 1.5 months and measured after 7 months by RNA-Seq analysis (reference value: 31.609 to 64.988 RPKM). The format is functional. Particulars: route po, time 5.5 months, 4015 h. An outline of the steps: (§1)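 WT and 5xFAD mice were treated with 1200 ppm PLX5622 chow or control chow from 1.5 to 7 months of age. Brains were microdissected into cortex, hippocampus and thalamus, and RNA was extracted from tissue powder. Whole-transcriptome RNA-Seq libraries were sequenced, with n = 4 per group per region (48 samples).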

Assay [13] has as its target MAP kinase-activated protein kinase 2 (Homo sapiens, UniProt P49137). Briefly: Inhibition of MAPKAPK2 (unknown origin).
Assay [14] in a line: Prevention of Dync1i1 gene downregulation in 5XFAD mouse hippocampus assessed as percent change in Reads Per kilo base per Million mapped reads at 1200 ppm administered as rodent chow starting from 1.5 months and measured after 7 months by RNA-Seq analysis (reference value: 65.184 to 88.242 %). The conditions noted are these: route po, time 5.5 months, 4015 h. The format is functional.

Assay [15] concerns the target Tyrosine-protein kinase SYK (Homo sapiens, UniProt P43405). Nature of the assay: Inhibition of SYK (unknown origin).
A short description of assay [16]: Effect on C1qa gene expression in 5XFAD mouse hippocampus at 1200 ppm administered as rodent chow starting from 1.5 months and measured after 7 months by RNA-Seq analysis (reference value: 61.868 to 70.581 RPKM). The format is functional. The conditions noted are these: route po, time 5.5 months, 4015 h. An outline of the steps:
as §1

For assay [17], the system named is Mus musculus. Briefly: Antialzheimer activity in 5XFAD mouse assessed as number of open arm entries at 1200 ppm administered as rodent chow for 10 to 24 weeks by Elevated plus maze test (reference value: 10 to 33). The conditions noted are these: route po, time 10-24 weeks. The format is functional.
In assay [18] the target is Tyrosine-protein kinase ABL1 (Homo sapiens, UniProt P00519). Nature of the assay: Inhibition of ABL1 (unknown origin).
Tyrosine-protein kinase ABL1, sequence (P00519 whole entry): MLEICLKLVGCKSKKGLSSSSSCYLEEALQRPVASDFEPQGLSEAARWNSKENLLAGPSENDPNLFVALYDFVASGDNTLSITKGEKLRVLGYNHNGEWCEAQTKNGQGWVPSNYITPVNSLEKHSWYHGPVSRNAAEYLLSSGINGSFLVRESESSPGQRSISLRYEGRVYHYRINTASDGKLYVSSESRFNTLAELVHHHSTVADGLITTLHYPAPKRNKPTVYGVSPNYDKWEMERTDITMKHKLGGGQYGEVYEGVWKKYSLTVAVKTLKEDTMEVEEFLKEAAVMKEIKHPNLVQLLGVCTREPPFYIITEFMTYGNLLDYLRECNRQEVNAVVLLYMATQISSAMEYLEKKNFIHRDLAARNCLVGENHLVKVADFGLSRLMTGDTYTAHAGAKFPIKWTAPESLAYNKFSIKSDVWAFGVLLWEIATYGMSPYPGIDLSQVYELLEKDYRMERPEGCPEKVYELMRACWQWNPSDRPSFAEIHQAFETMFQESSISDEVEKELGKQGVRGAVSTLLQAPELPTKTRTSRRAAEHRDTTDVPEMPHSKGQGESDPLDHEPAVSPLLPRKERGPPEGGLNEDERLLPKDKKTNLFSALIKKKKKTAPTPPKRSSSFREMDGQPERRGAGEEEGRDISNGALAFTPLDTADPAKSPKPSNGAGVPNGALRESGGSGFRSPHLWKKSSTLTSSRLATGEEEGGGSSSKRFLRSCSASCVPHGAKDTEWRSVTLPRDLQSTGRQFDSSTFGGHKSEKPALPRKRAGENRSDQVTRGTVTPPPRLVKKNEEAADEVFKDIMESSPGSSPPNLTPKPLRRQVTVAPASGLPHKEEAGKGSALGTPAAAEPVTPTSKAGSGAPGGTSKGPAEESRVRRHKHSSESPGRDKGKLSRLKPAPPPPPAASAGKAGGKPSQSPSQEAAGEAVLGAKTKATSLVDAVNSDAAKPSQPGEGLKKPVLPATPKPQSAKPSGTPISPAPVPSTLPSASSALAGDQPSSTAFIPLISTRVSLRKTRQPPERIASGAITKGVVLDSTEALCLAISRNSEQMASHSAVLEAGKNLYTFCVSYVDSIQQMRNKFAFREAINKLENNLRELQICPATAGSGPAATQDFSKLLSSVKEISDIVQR
Assay [19] addresses Ribosomal protein S6 kinase beta-1 (Homo sapiens, UniProt P23443). Nature of the assay: Inhibition of RPS6KB1 (unknown origin).
Assay [20] addresses Glycogen synthase kinase-3 beta (Homo sapiens, UniProt P49841). Briefly: Inhibition of GSK3B (unknown origin).

Glycogen synthase kinase-3 beta, sequence (P49841 whole entry): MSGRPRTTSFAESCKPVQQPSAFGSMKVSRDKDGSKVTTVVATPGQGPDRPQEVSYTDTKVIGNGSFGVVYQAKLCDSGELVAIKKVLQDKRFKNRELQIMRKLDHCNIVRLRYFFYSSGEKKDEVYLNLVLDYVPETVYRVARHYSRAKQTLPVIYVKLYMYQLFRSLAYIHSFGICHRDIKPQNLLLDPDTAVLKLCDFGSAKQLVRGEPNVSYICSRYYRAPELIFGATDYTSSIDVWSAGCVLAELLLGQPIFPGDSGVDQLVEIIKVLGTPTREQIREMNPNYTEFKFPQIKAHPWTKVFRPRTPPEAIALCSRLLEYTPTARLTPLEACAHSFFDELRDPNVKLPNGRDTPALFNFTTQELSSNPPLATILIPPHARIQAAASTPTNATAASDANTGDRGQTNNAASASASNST
Ribosomal protein S6 kinase beta-1, sequence (P23443 whole entry): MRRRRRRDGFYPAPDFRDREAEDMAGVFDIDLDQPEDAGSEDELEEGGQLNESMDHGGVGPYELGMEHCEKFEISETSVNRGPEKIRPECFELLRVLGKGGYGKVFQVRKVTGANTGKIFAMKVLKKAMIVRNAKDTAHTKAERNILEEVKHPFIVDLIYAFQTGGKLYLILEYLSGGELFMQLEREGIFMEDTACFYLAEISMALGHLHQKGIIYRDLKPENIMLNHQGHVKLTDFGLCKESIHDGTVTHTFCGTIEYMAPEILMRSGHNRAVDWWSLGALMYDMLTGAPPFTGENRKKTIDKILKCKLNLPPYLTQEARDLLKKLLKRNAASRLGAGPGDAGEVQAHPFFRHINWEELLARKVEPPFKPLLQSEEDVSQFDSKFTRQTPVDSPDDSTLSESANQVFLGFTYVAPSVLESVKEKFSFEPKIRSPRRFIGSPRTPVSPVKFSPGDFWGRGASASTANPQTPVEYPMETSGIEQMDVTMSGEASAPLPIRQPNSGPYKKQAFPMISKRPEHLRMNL
Serine/threonine-protein kinase D3, sequence (O94806 whole entry): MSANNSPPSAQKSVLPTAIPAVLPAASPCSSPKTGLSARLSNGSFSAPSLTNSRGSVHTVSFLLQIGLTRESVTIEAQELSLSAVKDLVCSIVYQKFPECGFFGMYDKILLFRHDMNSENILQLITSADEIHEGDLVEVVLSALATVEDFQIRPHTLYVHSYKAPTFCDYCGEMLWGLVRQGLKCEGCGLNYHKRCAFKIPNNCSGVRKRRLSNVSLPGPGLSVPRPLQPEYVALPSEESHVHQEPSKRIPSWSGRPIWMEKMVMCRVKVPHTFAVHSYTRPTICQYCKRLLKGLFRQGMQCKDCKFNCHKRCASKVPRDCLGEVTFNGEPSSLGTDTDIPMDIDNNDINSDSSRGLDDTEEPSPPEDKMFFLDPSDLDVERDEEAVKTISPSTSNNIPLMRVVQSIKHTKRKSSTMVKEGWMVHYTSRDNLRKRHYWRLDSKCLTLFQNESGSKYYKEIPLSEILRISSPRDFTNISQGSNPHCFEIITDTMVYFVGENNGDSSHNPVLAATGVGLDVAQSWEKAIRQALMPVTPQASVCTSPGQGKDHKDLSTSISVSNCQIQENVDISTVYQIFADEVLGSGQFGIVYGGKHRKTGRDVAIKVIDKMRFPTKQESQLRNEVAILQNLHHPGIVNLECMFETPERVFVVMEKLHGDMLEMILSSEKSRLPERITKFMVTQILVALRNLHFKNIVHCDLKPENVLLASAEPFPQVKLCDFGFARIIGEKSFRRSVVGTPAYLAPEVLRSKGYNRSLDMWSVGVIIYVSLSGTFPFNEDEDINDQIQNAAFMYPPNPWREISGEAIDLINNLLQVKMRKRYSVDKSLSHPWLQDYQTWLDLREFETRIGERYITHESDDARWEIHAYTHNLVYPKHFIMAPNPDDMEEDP
Dual specificity tyrosine-phosphorylation-regulated kinase 1B, sequence (Q9Y463 whole entry): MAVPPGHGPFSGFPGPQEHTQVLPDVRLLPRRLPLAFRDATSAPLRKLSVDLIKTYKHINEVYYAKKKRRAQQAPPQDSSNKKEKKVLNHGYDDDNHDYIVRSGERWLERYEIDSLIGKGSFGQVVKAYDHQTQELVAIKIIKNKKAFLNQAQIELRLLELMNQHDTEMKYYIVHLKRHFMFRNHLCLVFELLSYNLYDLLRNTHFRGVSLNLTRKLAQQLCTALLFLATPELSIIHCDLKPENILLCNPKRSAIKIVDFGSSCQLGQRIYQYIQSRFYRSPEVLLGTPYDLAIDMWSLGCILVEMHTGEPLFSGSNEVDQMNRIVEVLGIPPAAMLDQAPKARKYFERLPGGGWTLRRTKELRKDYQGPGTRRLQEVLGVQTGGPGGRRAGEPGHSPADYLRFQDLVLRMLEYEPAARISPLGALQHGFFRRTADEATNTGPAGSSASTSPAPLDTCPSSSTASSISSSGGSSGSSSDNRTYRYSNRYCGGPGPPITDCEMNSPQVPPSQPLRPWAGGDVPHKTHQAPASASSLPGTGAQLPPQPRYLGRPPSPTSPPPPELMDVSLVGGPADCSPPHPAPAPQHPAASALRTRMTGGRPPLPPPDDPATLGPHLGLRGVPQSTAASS

For `FC(F)(F)c1ccc(CNc2ccc(Cc3c[nH]c4ncc(Cl)cc34)cn2)cn1` [PEXIDARTINIB], the Activity in assay [1] amounted to 205.
For `COc1ncc(F)cc1CNc1ccc(Cc2c[nH]c3ncc(C)cc23)c(F)n1` [PLX-5622], the Activity in assay [2] is listed as 0 RPKM; in the assay with Mus musculus [3] it was 75.956%; in [4] it was 1.607 RPKM; in the assay with Mus musculus [6], 1.786 um; in assay [12] it was 2.8 RPKM; in [14] it was 89.818%. The Activity in [16] was determined as 6.689 RPKM; in the assay on Mus musculus [17], 15. In addition, the IC50 (in [5]; in assay [8]; against Insulin receptor; in [9]; in assay [10]; in [11]) was above 1000 nM in each case. Besides, the concentration for half-maximal inhibition (IC50) in [13], in assay [15], in [18], in assay [19] and in assay [20] was above 1000 nM in each case. Besides, in assay [7], the Flu intensity was determined as 0.1 a.u.
